{"data": "Published values from different studies", "target": "Receptor tyrosine-protein kinase erbB-4 (ERBB4, Homo sapiens, UniProt Q15303)"}
{"SMILES": "CC(C)CC(=O)N1CCc2nc(-c3ccc(Br)cc3)nc(N(C)Cc3ccccc3)c2C1", "effect on": "cell-free assay", "method": "competition with immobilised ligand", "concentration": "0.1 µM", "quantity": "remaining binding", "value": "94%"}
{"SMILES": "CC(C)(O)[C@H]1CC[C@H](Nc2ccc3ncc(-c4cccc(C(F)(F)F)c4)n3n2)CC1", "effect on": "enzyme activity", "mode": "inhibitor", "concentration": "1 µM", "quantity": "remaining activity", "value": "92.6%"}
{"SMILES": "C=CC(=O)Nc1cc(Nc2nccc(Nc3cc(Cl)c(F)cc3C(C)(C)O)n2)c(OC)cc1N1CC[C@@H](N(C)C)C1", "effect on": "enzyme activity", "mode": "inhibitor", "concentration": "1 µM", "quantity": "inhibition", "value": "88%"}
{"SMILES": "CN(C)c1ncnc(-c2ccc3nc(Nc4cc(CN5CCN(C(=O)CC(F)(F)F)CC5)ccn4)[nH]c3c2)c1Cl", "effect on": "cell-free assay", "method": "competition with immobilised ligand", "concentration": "1 µM", "quantity": "remaining binding", "value": "99%"}
{"SMILES": "O=C(CSc1nc2nccnc2c(=O)n1CCc1ccccc1)Nc1nccs1", "effect on": "enzyme activity", "mode": "inhibitor", "concentration": "10 µM", "quantity": "inhibition", "value": "-4%"}
{"SMILES": "COc1cc2ncnc(Nc3ccc(Oc4ccccc4)cc3C)c2cc1OC", "effect on": "enzyme activity", "mode": "inhibitor", "concentration": "1 µM", "quantity": "inhibition", "value": "98%"}
{"SMILES": "Cc1ccc(NC(=O)c2ccc(CN3CCN(C)CC3)cc2)cc1Nc1nc(-c2cccnc2)cs1", "effect on": "cell-free assay", "concentration": "0.5 µM", "quantity": "remaining signal", "value": "93.5%"}
{"SMILES": "Cn1c(=O)n(-c2ccc(C(C)(C)C#N)cc2)c2c3cc(-c4cnc5ccccc5c4)ccc3ncc21", "effect on": "enzyme activity", "mode": "inhibitor", "concentration": "10 µM", "quantity": "remaining activity", "value": "117%"}
{"SMILES": "COc1cc(/C=C/C(=O)CC(=O)/C=C/c2ccc(O)c(OC)c2)ccc1O", "effect on": "enzyme activity", "mode": "inhibitor", "concentration": "1 µM", "quantity": "activity vs control", "value": "71%"}
{"SMILES": "O=C(O)[C@H]1[C@H](Cn2nnc3ccccc3c2=O)CC[C@@H]1C(=O)c1ccc(OCCC2CCOCC2)cc1", "effect on": "cell-free assay", "method": "competition with immobilised ligand", "concentration": "1 µM", "quantity": "remaining binding", "value": "89%"}
{"SMILES": "CC(C)(C)c1nc2c(s1)c1nc(N)ncc1c1ccc(NS(=O)(=O)c3c(F)cccc3F)c(F)c12", "effect on": "enzyme activity", "mode": "inhibitor", "method": "radiometric", "concentration": "1 µM", "quantity": "remaining activity", "value": "80%"}
{"SMILES": "Oc1cccc(-c2nc(N3CCOCC3)c3oc4ncccc4c3n2)c1", "effect on": "enzyme activity", "mode": "inhibitor", "concentration": "10 µM", "quantity": "remaining activity", "value": "114%"}
{"SMILES": "O=C(NC[C@@H]1[C@H]2CN(C(=O)OCc3cc(C(F)(F)F)cc(C(F)(F)F)c3)C[C@@H]12)c1ccc2[nH]nnc2c1", "effect on": "cell-free assay", "method": "competition with immobilised ligand", "concentration": "1 µM", "quantity": "remaining binding", "value": "100%"}
{"SMILES": "COc1cc(Nc2cnc(C#N)c(O[C@H](C)CN(C)C)n2)ncc1-c1cnn(C)c1", "effect on": "enzyme activity", "mode": "inhibitor", "method": "radiometric", "concentration": "1 µM", "quantity": "remaining activity", "value": "101%"}
{"SMILES": "Cc1ccc(Nc2nccc(N(C)c3ccc4c(C)n(C)nc4c3)n2)cc1S(N)(=O)=O", "effect on": "enzyme activity", "mode": "inhibitor", "concentration": "0.3 µM", "quantity": "inhibition", "value": "-9%"}
{"SMILES": "O=C1NC(=O)c2cc(Nc3ccc(F)cc3)c(Nc3ccc(F)cc3)cc21", "effect on": "cell-free assay", "concentration": "0.5 µM", "quantity": "remaining signal", "value": "99.4%"}
{"SMILES": "Cc1ccc(C(=O)Nc2ccc(CN3CCN(C)CC3)c(C(F)(F)F)c2)cc1C#Cc1cnc2cccnn12", "effect on": "enzyme activity", "mode": "inhibitor", "concentration": "23.5 nM", "quantity": "remaining activity", "value": "57%"}
{"SMILES": "CCCS(=O)(=O)Nc1ccc(F)c(C(=O)c2c[nH]c3ncc(-c4ccc(Cl)cc4)cc23)c1F", "effect on": "enzyme activity", "mode": "inhibitor", "concentration": "1 µM", "quantity": "inhibition", "value": "< 10%"}
{"SMILES": "O=C(Nc1cccnn1)N1CCC(=Cc2cccc(Oc3ccc(C(F)(F)F)cn3)c2)CC1", "effect on": "cell-free assay", "method": "competition with immobilised ligand", "concentration": "1 µM", "quantity": "remaining binding", "value": "100%"}
{"SMILES": "Nc1ncnc2occ(-c3ccc(NC(=O)Nc4cc(C(F)(F)F)ccc4F)cc3)c12", "effect on": "cell-free assay", "mode": "inhibitor", "concentration": "20 µM", "quantity": "remaining signal", "value": "57%"}
{"SMILES": "CN(C)C(=O)Cn1cc(-c2nc([C@@](C)(c3ccc(-c4cnc(N)nc4)cc3)C3CC3)no2)cn1", "effect on": "cell-free assay", "method": "competition with immobilised ligand", "concentration": "1 µM", "quantity": "remaining binding", "value": "100%"}
{"SMILES": "CCN(CC)c1ccc(C2=NNC(=O)CC2C)cc1[N+](=O)[O-] (stereo not drawn)", "effect on": "enzyme activity", "mode": "inhibitor", "concentration": "10 µM", "quantity": "remaining activity", "value": "94%"}
{"SMILES": "Cc1cc(-n2nc(Cc3cc(F)cc(C(F)(F)F)c3)nc2C)ccc1C(N)=O", "effect on": "cell-free assay", "method": "competition with immobilised ligand", "concentration": "1 µM", "quantity": "remaining binding", "value": "67%"}
{"SMILES": "CCN(CC)CCNC(=O)c1c(C)[nH]c(/C=C2\\C(=O)Nc3ccc(F)cc32)c1C", "effect on": "cell-free assay", "concentration": "0.5 µM", "quantity": "remaining signal", "value": "94.8%"}
{"SMILES": "Cc1cc(NC(=O)c2cccc3cc(-c4cccc5[nH]nc(N)c45)ccc23)ccc1F", "effect on": "enzyme activity", "mode": "inhibitor", "concentration": "0.1 µM", "quantity": "activity vs control", "value": "102%"}
{"SMILES": "CCCOc1ccc([C@@H]2[C@@H](C(=O)O)[C@H](c3ccc4c(c3)OCO4)CN2CC(=O)Nc2c(CC)cccc2CC)cc1", "effect on": "cell-free assay", "method": "competition with immobilised ligand", "concentration": "1 µM", "quantity": "remaining binding", "value": "100%"}
{"SMILES": "N#CCCc1ccc2c(c1)-c1[nH]c3ccc([N+](=O)[O-])cc3c1CC(=O)N2", "effect on": "cell-free assay", "concentration": "0.5 µM", "quantity": "remaining signal", "value": "91.8%"}
